Experiments:
Rat [1] = test: concentration in plasma after dosing; conditions: dosed: Isoeugenol, 17 mg/kg, oral, Female, F344/N
Rat [2] = test: concentration in plasma after dosing; conditions: dosed: Isoeugenol, 70 mg/kg, oral, Male, F344/N
Rat [3] = test: concentration in plasma after dosing; conditions: dosed: Isoeugenol, 70 mg/kg, oral, Male, F344/N; remark: listed apart in the source
Rat [4] = test: concentration in plasma after dosing; conditions: dosed: Isoeugenol, 17 mg/kg, oral, Female, F344/N; remark: listed apart in the source
Rat [5] = test: concentration in plasma after dosing; conditions: dosed: Isoeugenol, 70 mg/kg, oral, Male, F344/N; remark: listed apart in the source
Rat [6] = test: concentration in plasma after dosing; conditions: dosed: Isoeugenol, 17 mg/kg, oral, Female, F344/N; remark: listed apart in the source
Rat [7] = test: concentration in plasma after dosing; conditions: dosed: Isoeugenol, 17 mg/kg, oral, Female, F344/N; remark: listed apart in the source
Rat [8] = test: concentration in plasma after dosing; conditions: dosed: Isoeugenol, 17 mg/kg, oral, Female, F344/N; remark: listed apart in the source
Rat [9] = test: concentration in plasma after dosing; conditions: dosed: Isoeugenol, 70 mg/kg, oral, Male, F344/N; remark: listed apart in the source
Rat [10] = test: concentration in plasma after dosing; conditions: dosed: Isoeugenol, 17 mg/kg, oral, Male, F344/N
Rat [11] = test: concentration in plasma after dosing; conditions: dosed: Tetralin, 2 mg/kg, iv, Male, F344
Rat [12] = test: concentration in plasma after dosing; conditions: 2 h; dosed: Tetralin; 2 mg/kg; iv; Male; Harlan Sprague Dawley
Rat [13] = test: concentration in plasma after dosing; conditions: dosed: Tetralin, 20 mg/kg, iv, Female, Harlan Sprague Dawley
Rat [14] = test: concentration in plasma after dosing; conditions: dosed: Tetralin, 20 mg/kg, iv, Female, Harlan Sprague Dawley; remark: listed apart in the source
Rat [15] = test: concentration in plasma after dosing; conditions: 2 h; dosed: Tetralin; 20 mg/kg; iv; Female; Harlan Sprague Dawley
Rat [16] = test: concentration in plasma after dosing; conditions: dosed: Tetralin, 2 mg/kg, iv, Male, Harlan Sprague Dawley
human [17] = test: concentration in expired air after dosing; conditions: dosed: styrene, inhalation
Procedure, shortened: (§1)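 Data points giving concentration or amount against time came from published in vivo toxicokinetic studies and from two structured collections. PubMed searching, classifier screening and manual review located the studies. Most points were digitised from plot screenshots using WebPlotDigitizer, the rest were copied from tables, and all keep their reported units.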

rat [18] = test: concentration in blood after dosing; conditions: dosed: styrene, 3000 ppm, dermal, duration: 4 hr, male, F344
human [19] = test: concentration in blood after dosing; negative times count back from the end of exposure; conditions: dosed: methylethylketone, 400 ppm, inhalation, duration: 4 hr, male
Procedure, shortened: as §1

C/C=C/c1ccc(O)c(OC)c1 [Isoeugenol]
Conditions | concentration in plasma [ng/mL]
Rat [1], 1.5 h | 26
Rat [1], 2 min | 25.6
Rat [2], 6 h | 240
Rat [2], 20 min | 1840
Rat [3], 1.5 h | 209
Rat [3], 5 min | 526
Rat [4], 0.5 h | 162
Rat [4], 4 h | 33.5
Rat [5], 5 h | 66.8
Rat [5], 10 min | 353
Rat [6], 1 h | 22.7
Rat [6], 3 h | 29.5
Rat [7], 4 h | 28.5
Rat [7], 10 min | 500
Rat [8], 8 h | 31.8
Rat [8], 20 min | 311
Rat [9], 4 h | 339
Rat [9], 20 min | 557
Rat [10], 1 h | 28.4
Rat [10], 3 h | 68.6

c1ccc2c(c1)CCCC2 [Tetralin]
Conditions | concentration in plasma [µg/g]
Rat [11], 1 h | 0.066
Rat [11], 24 h | 0.00085
Rat [13], 0.5017 h | 5.04
Rat [13], 8 h | 0.0561
Rat [14], 0.505 h | 5.59
Rat [14], 8 h | 0.077
Rat [16], 0.75 h | 0.0729
Rat [16], 12 h | 0.00211

Conditions | concentration in plasma [µg/g]
Rat [12] | 0.0179
Rat [15] | 0.52

C=Cc1ccccc1 [styrene]
human [17], male
Conditions | concentration in expired air [ppm]
0.1527 h, 51 ppm, duration: 1 hr | 0.506
0.2175 h, 376 ppm, duration: 1 hr | 4
0.2306 h, 216 ppm, duration: 1 hr | 2.27
0.2368 h, 51 ppm, duration: 1 hr | 0.409
0.2553 h, 99 ppm, duration: 7 hr | 1.24
0.3483 h, 99 ppm, duration: 7 hr | 1.14
0.4469 h, 376 ppm, duration: 1 hr | 3.1
0.4803 h, 51 ppm, duration: 1 hr | 0.317
0.5105 h, 99 ppm, duration: 7 hr | 1.08
0.7137 h, 376 ppm, duration: 1 hr | 2.21
0.8189 h, 99 ppm, duration: 7 hr | 0.876
0.9608 h, 216 ppm, duration: 1 hr | 0.927
0.9799 h, 51 ppm, duration: 1 hr | 0.0904
1.046 h, 376 ppm, duration: 1 hr | 1.29
1.064 h, 99 ppm, duration: 7 hr | 0.733
1.944 h, 99 ppm, duration: 7 hr | 0.648
1.964 h, 216 ppm, duration: 1 hr | 0.501
1.984 h, 376 ppm, duration: 1 hr | 0.934
1.988 h, 51 ppm, duration: 1 hr | 0.0505
2.93 h, 99 ppm, duration: 7 hr | 0.521
2.954 h, 376 ppm, duration: 1 hr | 0.719
2.958 h, 216 ppm, duration: 1 hr | 0.345
3.928 h, 216 ppm, duration: 1 hr | 0.226
3.963 h, 376 ppm, duration: 1 hr | 0.827
4.085 h, 99 ppm, duration: 7 hr | 0.403
4.943 h, 376 ppm, duration: 1 hr | 0.594
4.946 h, 216 ppm, duration: 1 hr | 0.197
4.988 h, 99 ppm, duration: 7 hr | 0.355
5.975 h, 376 ppm, duration: 1 hr | 0.586
5.991 h, 216 ppm, duration: 1 hr | 0.112
5.998 h, 99 ppm, duration: 7 hr | 0.242
7.018 h, 216 ppm, duration: 1 hr | 0.0821
19 s, 51 ppm, duration: 1 hr | 14.8
41 s, 216 ppm, duration: 1 hr | 4.56
65 s, 51 ppm, duration: 1 hr | 1.02
96 s, 376 ppm, duration: 1 hr | 9.08
141 s, 216 ppm, duration: 1 hr | 3.69
148 s, 51 ppm, duration: 1 hr | 0.849
148 s, 99 ppm, duration: 7 hr | 2.17
196 s, 376 ppm, duration: 1 hr | 7.4
214 s, 51 ppm, duration: 1 hr | 0.744
251 s, 99 ppm, duration: 7 hr | 1.35

human [17], 80 ppm, duration: 6 hr
Conditions | concentration in expired air [ng/mL]
6.225 h | 4.3
6.495 h | 2.75
7.17 h | 1.58
8.16 h | 1.16
10.28 h | 0.549
12.21 h | 0.402
14.37 h | 0.315
18.33 h | 0.308
23.51 h | 0.257
30.62 h | 0.148
46.95 h | 0.102

rat [18]
Conditions | concentration in blood [ng/mL]
0.5 h | 7760
1 h | 7040
2 h | 11500
3 h | 7240
4 h | 13000

CCC(C)=O [methylethylketone]
human [19]
Conditions | concentration in blood [µM]
0.1276 h | 272
0.2874 h | 258
0.4715 h | 227
0.9608 h | 208
1.479 h | 139
1.973 h | 122
2.966 h | 102
4.323 h | 54.9
4.977 h | 22.4
5.98 h | 16.2
6.983 h | 7.11

human [19], during exposure
Conditions | concentration in blood [µM]
-64 s | 309
-3.826 h | 72.5
-3.661 h | 84.6
-3.486 h | 115
-2.992 h | 143
-2.503 h | 181
-1.994 h | 218
-1.011 h | 276

From EPA's CvTdb concentration-time database
